Test results from ChEMBL document CHEMBL1140842 (J Med Chem, 2008).
Values after ≈ are worked out from the molar mass of the structure shown. Active and inactive are the calls of the source. The rule behind the calls is not given here.

What was measured:
HUVEC [1] = test: Selectivity index, ratio of IC50 for HUVEC cells to IC50 for human NPC-TW01 cells; format: functional
In short: (§1)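 Selectivity index taken as the ratio between IC50 in the normal line (HUV-EC-C or CHO-K1) and IC50 in NPC-TW01. Each IC50 came from a 72 h MTT assay, with final concentrations of 0.5 nM to […].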

A498 = test: Cytotoxicity against human A498 cells after 72 hrs by MTT assay; format: functional, cell-based; conditions: A498, 72 h
NPC-TW01 [2] = test: Induction of morphological changes in human NPC-TW01 cells assessed as microtubule aggregation around nuclei at 1 uM by confocal microscopy; format: functional, cell-based
In short: (§2)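 NPC-TW01 cells grown on coverslips and exposed to compound at 1 µM for 24 h, washed in PBS, then fixed in 4% paraformaldehyde. For tubulin, cells were permeabilized (0.1% Triton X-100), blocked (0.1% BSA), and incubated 45 min at room temperature with anti-β-tubulin (1:200), followed by PE-goat anti-mouse IgG (1:100). For chromosomes, cells were stained with Hoechst 33258. Imaged by laser-scanning confocal microscopy.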

[3] = Cytotoxicity against human MES-SA cells after 72 hrs by MTT assay; format: functional, cell-based
In short: (§3)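 2 × 10⁴ cells/well seeded 12 h before dosing; serial dilutions added at final 0.5 nM to […] for 72 h. Medium then replaced, MTT (5 mg/mL stock, 10 µL) added for 4 h at 37 °C, formazan dissolved in DMSO, absorbance read at 570 nm. Viability plotted against untreated control; IC50 = 50% growth inhibition. Means of at least three independent experiments.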

NCI-H838 = test: Cytotoxicity against human NCI-H838 cells after 72 hrs by MTT assay; format: functional, cell-based; conditions: NCI-H838, 72 h; in short: as §3
NPC-TW01 [4] = test: Induction of apoptosis in human NPC-TW01 cells assessed as chromosomal condensation by fluorescence microscopy; format: functional, cell-based; in short: as §2
CHO-K1 = test: Selectivity index, ratio of IC50 for CHOK1 cells to IC50 for human NPC-TW01 cells; format: functional; in short: as §1
[5] = Cytotoxicity against CHOK1 cells after 72 hrs by MTT assay; format: cell-based; conditions: Cricetulus griseus, CHO-K1, 72 h
[6] = Solubility in PBS buffer; format: physicochemical
HCT-116 = test: Cytotoxicity against human HCT116 cells after 72 hrs by MTT assay; format: functional, cell-based; conditions: HCT-116, 72 h; in short: as §3
MKN-45 = test: Cytotoxicity against human MKN45 cells after 72 hrs by MTT assay; format: functional, cell-based; conditions: MKN-45, 72 h
[7] = Cytotoxicity against human NPC-TW01 cells after 72 hrs by MTT assay; format: functional, cell-based; conditions: NPC-TW01, 72 h
In short: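 2 × 10⁴ cells/well seeded 12 h before dosing; serial dilutions added at final 0.5 nM to […] for 72 h. Medium then replaced, MTT (5 mg/mL stock, 10 µL) added for 4 h at 37 °C, formazan dissolved in DMSO, absorbance read at 570 nm. Means of at least three independent experiments.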

HUVEC [8] = test: Cytotoxicity against HUVEC cells after 72 hrs by MTT assay; format: cell-based; conditions: Homo sapiens
[9] = Cytotoxicity against human Hep3B cells after 72 hrs by MTT assay; format: functional, cell-based, Hep 3B2

solubility [6] [µg/mL]	SMILES	Selectivity Index (HUVEC [1])	IC50 (A498) [nM]	Activity (NPC-TW01 [2])	IC50 [3] [nM]	IC50 (NCI-H838) [nM]	Activity (NPC-TW01 [4])	Selectivity Index (CHO-K1)	IC50 [5] [nM]	IC50 (HCT-116) [nM]	IC50 (MKN-45) [nM]	IC50 [7] [nM]	IC50 (HUVEC [8]) [nM]	IC50 [9] [nM]
53 (≈ 46.9 µM)	CO[C@@H]1O[C@H](CO)[C@@H](O)[C@H](O)[C@H]1OC(=O)CCC(=O)O[C@@H](C(=O)O[C@H]1C[C@@]2(O)[C@@H](OC(=O)c3ccccc3)[C@@H]3[C@]4(OC(C)=O)CO[C@@H]4C[C@H](O)[C@@]3(C)C(=O)[C@H](OC(C)=O)C(=C1C)C2(C)C)[C@@H](NC(=O)c1ccccc1)c1ccccc1	> 250	> 100000	Active	82	82	Active	> 250	> 100000	100	> 100000	25	> 100000	100000
104 (≈ 90.9 µM)	CO[C@@H]1O[C@H](C(=O)O)[C@@H](O)[C@H](O)[C@H]1OC(=O)CCC(=O)O[C@@H](C(=O)O[C@H]1C[C@@]2(O)[C@@H](OC(=O)c3ccccc3)[C@@H]3[C@]4(OC(C)=O)CO[C@@H]4C[C@H](O)[C@@]3(C)C(=O)[C@H](OC(C)=O)C(=C1C)C2(C)C)[C@@H](NC(=O)c1ccccc1)c1ccccc1	> 670	> 100000	–	95	267	–	> 670	> 100000	452	> 100000	67	> 100000	> 100000
< 0.4	CC(=O)O[C@H]1C(=O)[C@@]2(C)[C@H]([C@H](OC(=O)c3ccccc3)[C@]3(O)C[C@H](OC(=O)[C@H](O)[C@@H](NC(=O)c4ccccc4)c4ccccc4)C(C)=C1C3(C)C)[C@]1(OC(C)=O)CO[C@@H]1C[C@@H]2O [PACLITAXEL]	–	8810	–	8	26	–	–	16000	61	89100	–	5140	7260
137 (≈ 121 µM)	CO[C@@H]1O[C@H](C(=O)O)[C@@H](O)[C@H](O)[C@H]1OCCCC(=O)O[C@@H](C(=O)O[C@H]1C[C@@]2(O)[C@@H](OC(=O)c3ccccc3)[C@@H]3[C@]4(OC(C)=O)CO[C@@H]4C[C@H](O)[C@@]3(C)C(=O)[C@H](OC(C)=O)C(=C1C)C2(C)C)[C@@H](NC(=O)c1ccccc1)c1ccccc1	1520	> 100000	–	201	181	–	2790	24000	469	> 100000	67	44000	> 100000
80 (≈ 71.7 µM)	CO[C@@H]1O[C@H](CO)[C@@H](O)[C@H](O)[C@H]1OCCCC(=O)O[C@@H](C(=O)O[C@H]1C[C@@]2(O)[C@@H](OC(=O)c3ccccc3)[C@@H]3[C@]4(OC(C)=O)CO[C@@H]4C[C@H](O)[C@@]3(C)C(=O)[C@H](OC(C)=O)C(=C1C)C2(C)C)[C@@H](NC(=O)c1ccccc1)c1ccccc1	> 780	> 100000	–	174	374	–	> 780	> 100000	480	> 100000	78	> 100000	> 100000
